What was measured:
[1] = target: Kynurenine 3-monooxygenase (Mus musculus, UniProt Q91WN4); assay: Inhibition of C57BL/6J mouse KMO assessed as 3-hydroxykynurenine formation preincubated for 5 mins using 100 uM kynurenine as substrate by LC-MS/MS analysis
In short: (§1)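 Liver mitochondrial KMO preparation (mouse C57 BL/6J, rat Wistar, human) at 0.3 mg protein/mL in 100 mM potassium phosphate pH 7.4 with 200 µM NADPH, 0.4 U/mL G6PDH, 3 mM glucose 6-phosphate. Compound pre-incubated 5 min at 25°C, then 100 µM kynurenine added; 40 min (rodent) or 60 min (human). Stopped with TCA; 3-hydroxykynurenine by LC-MS/MS. IC50 from 8-point 3-fold dilutions (top 3 or 30 µM), triplicates, n≥2 runs.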

[2] = target: Kynurenine 3-monooxygenase (Rattus norvegicus, UniProt O88867); assay: Inhibition of Wistar rat KMO assessed as 3-hydroxykynurenine formation preincubated for 5 mins using 100 uM kynurenine as substrate by LC-MS/MS analysis; in short: as §1
Chain of Kynurenine 3-monooxygenase (Rattus norvegicus, UniProt O88867) (O88867 whole entry): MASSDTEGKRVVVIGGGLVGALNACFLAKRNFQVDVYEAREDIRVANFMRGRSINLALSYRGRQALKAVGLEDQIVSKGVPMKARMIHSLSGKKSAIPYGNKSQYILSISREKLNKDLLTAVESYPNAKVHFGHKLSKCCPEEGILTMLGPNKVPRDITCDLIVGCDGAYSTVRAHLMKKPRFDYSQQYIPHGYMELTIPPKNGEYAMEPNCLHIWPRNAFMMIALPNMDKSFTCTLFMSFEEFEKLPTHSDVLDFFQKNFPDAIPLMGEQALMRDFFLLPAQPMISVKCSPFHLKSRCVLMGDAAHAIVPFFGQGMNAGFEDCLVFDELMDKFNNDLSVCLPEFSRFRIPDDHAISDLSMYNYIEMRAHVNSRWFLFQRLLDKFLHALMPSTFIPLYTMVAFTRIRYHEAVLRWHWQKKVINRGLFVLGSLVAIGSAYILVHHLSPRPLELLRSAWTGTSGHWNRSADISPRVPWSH

[3] = target: Kynurenine 3-monooxygenase (Homo sapiens, UniProt O15229); assay: Inhibition of human KMO assessed as 3-hydroxykynurenine formation preincubated for 5 mins using 100 uM kynurenine as substrate by LC-MS/MS analysis; in short: as §1
Chain of Kynurenine 3-monooxygenase (Homo sapiens, UniProt O15229) (O15229 whole entry): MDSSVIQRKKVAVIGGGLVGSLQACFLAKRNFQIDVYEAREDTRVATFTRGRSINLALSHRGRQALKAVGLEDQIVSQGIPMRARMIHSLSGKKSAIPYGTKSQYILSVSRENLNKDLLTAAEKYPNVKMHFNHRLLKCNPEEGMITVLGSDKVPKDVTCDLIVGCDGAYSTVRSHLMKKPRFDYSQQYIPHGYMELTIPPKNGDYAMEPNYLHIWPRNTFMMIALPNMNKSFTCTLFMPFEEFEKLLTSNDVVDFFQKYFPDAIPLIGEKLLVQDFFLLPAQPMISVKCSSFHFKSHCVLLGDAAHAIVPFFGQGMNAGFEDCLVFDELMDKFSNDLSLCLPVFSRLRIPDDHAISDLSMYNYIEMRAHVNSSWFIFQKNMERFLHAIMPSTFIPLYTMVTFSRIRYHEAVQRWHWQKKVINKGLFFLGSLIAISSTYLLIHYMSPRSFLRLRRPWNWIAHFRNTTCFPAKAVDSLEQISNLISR

Chain of Kynurenine 3-monooxygenase (Mus musculus, UniProt Q91WN4) (Q91WN4 whole entry): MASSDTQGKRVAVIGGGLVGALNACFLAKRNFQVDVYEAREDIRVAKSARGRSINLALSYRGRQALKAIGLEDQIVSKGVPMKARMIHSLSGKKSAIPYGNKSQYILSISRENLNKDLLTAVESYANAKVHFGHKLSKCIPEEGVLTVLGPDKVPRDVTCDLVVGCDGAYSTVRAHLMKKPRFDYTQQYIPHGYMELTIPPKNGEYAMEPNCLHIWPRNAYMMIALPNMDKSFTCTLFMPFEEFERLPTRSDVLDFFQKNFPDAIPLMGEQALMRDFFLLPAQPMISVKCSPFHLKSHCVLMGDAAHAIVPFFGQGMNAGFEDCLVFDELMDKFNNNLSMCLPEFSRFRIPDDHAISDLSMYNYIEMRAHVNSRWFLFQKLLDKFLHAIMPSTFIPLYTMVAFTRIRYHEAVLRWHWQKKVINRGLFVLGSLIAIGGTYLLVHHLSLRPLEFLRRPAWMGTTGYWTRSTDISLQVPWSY

IC50 [1]	IC50 [2]	IC50 [3]	Structure (SMILES)
22 µM	11 µM	39 µM	COc1ccc(S(=O)(=O)Nc2nc(-c3cccc([N+](=O)[O-])c3)c(CO)s2)cc1OC
27 µM	10 µM	17 µM	COc1ccc(S(=O)(=O)Nc2nc(-c3cccc([N+](=O)[O-])c3)c(CN)s2)cc1OC
